These results are taken from ChEMBL document CHEMBL2021810, “Synthesis, anticancer activities, and cellular uptake studies of lipophilic derivatives of doxorubicin succinate” (J Med Chem, 2012).

Active and inactive are the calls of the source. No cut-off for these calls is given here.

Series [1] has as its system CCRF-CEM. Description: Inhibition of cell proliferation of human CCRF-CEM cells after 96 hrs by CellTiter assay. It counts as functional, cell-based.
Series [2] deals with SK-OV-3. The experiment in a line: Cytotoxicity against human SKOV3 cells after 48 hrs. It counts as functional, cell-based. As to conditions: SK-OV-3, 48 h.
Series [3] has as its target DNA topoisomerase 2-alpha (Homo sapiens) (UniProt P11388). As to conditions: 5 uM.
The nature of series [4]: Drug uptake in doxorubicin-resistant human SKOV3 cell nucleus at 5 uM after 1 hr by confocal microscopic analysis. It counts as ADME, cell-based. As to conditions: sk-ov-3, 1 h. The gist of the method: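 Coverslip-grown SK-OV-3 cells (seeded overnight, EMEM) treated with 5 μM compound in opti-MEM for 1 h at 37 °C, PBS-washed three times, mounted and imaged by laser scanning confocal microscopy using rhodamine and phase contrast channels for Dox fluorescence.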

The subject of series [5] is MDA-MB-468. The experiment in a line: Inhibition of cell proliferation of human MDA-MB-468 cells at 1 uM after 120 hrs by CellTiter assay. It counts as functional. The settings on record: MDA-MB-468, 120 h.
The nature of series [6]: Cellular uptake in doxorubicin-resistant human SKOV3 cells at 5 uM incubated for 1 hr followed by incubation with fresh media for 24 hrs measured by confocal microscopic analysis. As to conditions: sk-ov-3, 1 h. It counts as ADME, cell-based, Cytoplasm. In a few lines: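 SK-OV-3 cells seeded overnight on coverslips in EMEM, exposed to 5 μM compound in opti-MEM for 1 h at 37 °C, washed, then kept in fresh serum-containing medium 24 h; PBS-washed and imaged by laser scanning confocal microscopy, rhodamine and phase contrast channels.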

For series [7], the system named is SK-OV-3. The experiment in a line: Cytotoxicity against human SKOV3 cells at 10 uM incubated for 2 hrs followed by incubation in compound-free medium for 72 hrs by MTT assay. It counts as functional. In a few lines: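 SK-OV-3 cells plated overnight at 5000 cells/well; exposed to compound (up to 10 μM), then medium replaced with drug-free medium for 72 h; MTT added 2 h, formazan read at 490 nm; % cytotoxicity = (OD untreated − OD treated)/OD untreated × 100.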

The test system of series [8] is CCRF-CEM. Description: Inhibition of cell proliferation of human CCRF-CEM cells at 1 uM by CellTiter assay. It counts as functional, cell-based. The settings on record: TDE = time-dependent effect.
Series [9] has as its system HT-29. Description: Growth inhibition of human HT-29 cells at 1 uM after 96 hrs by CellTiter assay. It counts as functional, cell-based.
Series [10] concerns MDA-MB-361. Description: Inhibition of cell proliferation of human MDA-MB-361 cells at 1 uM after 96 to 120 hrs by CellTiter assay. It counts as functional.
Series [11] relates to MDA-MB-468. Description: Inhibition of cell proliferation of human MDA-MB-468 cells at 1 uM after 96 to 120 hrs by CellTiter assay. It counts as functional.
Series [12] deals with HT-29. Description: Inhibition of cell proliferation of human HT-29 cells at 1 uM by CellTiter assay. As to conditions: TDE = time-dependent effect. It counts as functional, cell-based.
Series [13] concerns CCRF-CEM. Description: Growth inhibition of human CCRF-CEM cells at 1 uM after 96 hrs by CellTiter assay. It counts as functional, cell-based.
In series [14] the test system is SK-OV-3. Description: Inhibition of cell proliferation of human SKOV3 cells at 1 uM by CellTiter assay. It counts as functional, cell-based. As to conditions: TDE = time-dependent effect.
The subject of series [15] is MDA-MB-468. The experiment in a line: Growth inhibition of human MDA-MB-468 cells at 1 uM after 96 hrs by CellTiter assay. It counts as functional, cell-based.
Series [16] deals with MDA-MB-361. Description: Inhibition of cell proliferation of human MDA-MB-361 cells at 1 uM by CellTiter assay. The settings on record: TDE = time-dependent effect. It counts as functional, cell-based.
For series [17], the system named is CCRF-CEM. Description: Inhibition of cell proliferation of human CCRF-CEM cells at 1 uM after 96 to 120 hrs by CellTiter assay. It counts as functional.
The subject of series [18] is MDA-MB-361. The experiment in a line: Growth inhibition of human MDA-MB-361 cells at 1 uM after 96 hrs by CellTiter assay. It counts as functional, cell-based.
Series [19] deals with SK-OV-3. The experiment in a line: Inhibition of cell proliferation of human SKOV3 cells at 1 uM after 96 to 120 hrs by CellTiter assay. It counts as functional.
Series [20] relates to SK-OV-3. Description: Growth inhibition of human SKOV3 cells at 1 uM after 96 hrs by CellTiter assay. It counts as functional, cell-based.
The subject of series [21] is MDA-MB-468. Description: Inhibition of cell proliferation of human MDA-MB-468 cells at 1 uM by CellTiter assay. It counts as functional, cell-based. As to conditions: TDE = time-dependent effect.
Series [22] has as its system HT-29. Description: Inhibition of cell proliferation of human HT-29 cells at 1 uM after 96 to 120 hrs by CellTiter assay. It counts as functional.
Series [23] has as its target DNA topoisomerase 2-alpha (Homo sapiens) (UniProt P11388). Description: Inhibition of topoisomerase 2-mediated KDNA decatenation at 25 uM after 30 mins by gel electrophoretic analysis. The gist of the method: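 Eukaryotic Topo II decatenation of kDNA (0.1 μg) in Tris-HCl 50 mM pH 8.0, NaCl 150 mM, MgCl2 10 mM, DTT 0.5 mM, ATP 2 mM with compound at 1–25 μM final, 30 min at 37 °C; stopped with sarkosyl buffer; products resolved on 1% agarose with ethidium bromide.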

Chain of DNA topoisomerase 2-alpha (Homo sapiens) (P11388 whole entry): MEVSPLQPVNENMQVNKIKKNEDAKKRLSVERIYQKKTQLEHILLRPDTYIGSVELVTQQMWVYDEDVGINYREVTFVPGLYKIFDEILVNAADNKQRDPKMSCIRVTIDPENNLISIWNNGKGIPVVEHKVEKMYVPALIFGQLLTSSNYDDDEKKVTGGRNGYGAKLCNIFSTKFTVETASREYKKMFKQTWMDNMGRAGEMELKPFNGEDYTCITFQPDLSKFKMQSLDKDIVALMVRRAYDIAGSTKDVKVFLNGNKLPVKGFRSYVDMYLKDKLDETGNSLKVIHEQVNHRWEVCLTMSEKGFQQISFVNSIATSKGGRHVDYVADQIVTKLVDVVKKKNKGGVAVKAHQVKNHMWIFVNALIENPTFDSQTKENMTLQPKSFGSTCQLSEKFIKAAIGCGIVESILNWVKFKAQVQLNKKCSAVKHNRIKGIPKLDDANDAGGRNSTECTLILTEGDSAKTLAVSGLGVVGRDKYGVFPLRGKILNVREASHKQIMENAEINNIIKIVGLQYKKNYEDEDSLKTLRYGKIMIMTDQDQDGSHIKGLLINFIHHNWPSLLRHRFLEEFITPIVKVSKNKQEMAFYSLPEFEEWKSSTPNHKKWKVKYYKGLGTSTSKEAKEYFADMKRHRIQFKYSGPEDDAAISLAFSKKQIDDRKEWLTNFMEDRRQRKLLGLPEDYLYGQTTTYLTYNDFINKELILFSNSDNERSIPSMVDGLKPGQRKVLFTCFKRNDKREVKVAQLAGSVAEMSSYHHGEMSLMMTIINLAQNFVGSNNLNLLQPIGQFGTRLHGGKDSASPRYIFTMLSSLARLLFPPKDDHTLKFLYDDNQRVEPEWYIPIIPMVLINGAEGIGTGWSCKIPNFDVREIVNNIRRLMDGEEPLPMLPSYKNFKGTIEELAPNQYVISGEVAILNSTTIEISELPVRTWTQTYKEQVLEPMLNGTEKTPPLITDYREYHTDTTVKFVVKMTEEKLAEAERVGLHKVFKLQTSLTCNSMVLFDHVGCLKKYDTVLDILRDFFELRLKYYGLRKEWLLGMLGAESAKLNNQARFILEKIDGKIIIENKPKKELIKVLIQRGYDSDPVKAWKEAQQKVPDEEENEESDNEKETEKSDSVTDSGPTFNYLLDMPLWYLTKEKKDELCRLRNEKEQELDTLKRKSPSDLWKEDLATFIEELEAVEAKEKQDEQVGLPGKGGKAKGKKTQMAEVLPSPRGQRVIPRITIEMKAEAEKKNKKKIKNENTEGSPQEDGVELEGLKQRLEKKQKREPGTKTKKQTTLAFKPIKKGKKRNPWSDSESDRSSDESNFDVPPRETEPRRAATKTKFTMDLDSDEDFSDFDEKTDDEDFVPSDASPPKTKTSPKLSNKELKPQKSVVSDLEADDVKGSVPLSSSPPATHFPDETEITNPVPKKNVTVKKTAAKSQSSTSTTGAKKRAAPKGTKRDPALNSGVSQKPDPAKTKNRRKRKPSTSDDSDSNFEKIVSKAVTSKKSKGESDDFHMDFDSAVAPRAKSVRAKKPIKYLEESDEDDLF

In general, IC50 refers to the concentration at which inhibition is half-maximal. A lower IC50 goes with greater potency in that assay. Usually inhibition stands for how much of the control response was suppressed. In the case of `COc1cccc2c1C(=O)c1c(O)c3c(c(O)c1C2=O)C[C@@](O)(C(=O)CO)C[C@@H]3O[C@H]1C[C@H](N)[C@H](O)[C@H](C)O1` [DOXORUBICIN], the 50% inhibitory concentration (IC50) is 45 nM in the series on CCRF-CEM [1] and 5000 nM in the series on SK-OV-3 [2]. For the same compound, in series [3], the inhibition entry is “Active”. Besides, the results for the Drug uptake result in series [4] and in [6] were “Active” and “Not Active”, respectively. The compound also showed an inhibition at 1 µM with MDA-MB-468 [5] of 69.1%. For the same compound, the Activity in the series on SK-OV-3 [7] turned out to be 51.5%.
In the series with CCRF-CEM [1], `CCCCCCCCCCNC(=O)CCC(=O)OCC(=O)[C@]1(O)Cc2c(O)c3c(c(O)c2[C@@H](O[C@H]2C[C@H](N)[C@H](O)[C@H](C)O2)C1)C(=O)c1c(OC)cccc1C3=O` came in with an IC50 of 75 nM. Further, the inhibition result in the series with CCRF-CEM [8], in the series on HT-29 [12], in the series with SK-OV-3 [14], in the series on MDA-MB-361 [16] and in the series with MDA-MB-468 [21] was “tde” throughout. Besides, the “growth inhibition (GI)” value with HT-29 [9], in the series on CCRF-CEM [13], in the series on MDA-MB-468 [15], with MDA-MB-361 [18] and with SK-OV-3 [20] was “Active” throughout. The inhibition at 1 µM with MDA-MB-361 [10] was 66%; in the series on MDA-MB-468 [11] it was 49%; in the series on CCRF-CEM [17], 69%; in the series with SK-OV-3 [19], 54%; with HT-29 [22], 60%.
Consider `CCCCCCCCCCCCNC(=O)CCC(=O)OCC(=O)[C@]1(O)Cc2c(O)c3c(c(O)c2[C@@H](O[C@H]2C[C@H](N)[C@H](O)[C@H](C)O2)C1)C(=O)c1c(OC)cccc1C3=O`, for which the midpoint of inhibition in the series on CCRF-CEM [1], the IC50, lay at 75 nM. Also, the inhibition result with CCRF-CEM [8], with HT-29 [12], with SK-OV-3 [14], with MDA-MB-361 [16] and in the series with MDA-MB-468 [21] was “tde” throughout. For the same compound, the “growth inhibition (GI)” value with HT-29 [9], in the series on CCRF-CEM [13], with MDA-MB-468 [15], in the series on MDA-MB-361 [18] and in the series on SK-OV-3 [20] was “Active” each time. Besides, the inhibition at 1 µM with MDA-MB-361 [10] was 66%; with MDA-MB-468 [11], 49%; in the series on CCRF-CEM [17] it was 69%; in the series with SK-OV-3 [19], 54%; in the series with HT-29 [22] it was 60%.
Regarding `CCCCCCCCCCCCCCCC(=O)N[C@H]1C[C@H](O[C@H]2C[C@](O)(C(=O)CO)Cc3c(O)c4c(c(O)c32)C(=O)c2c(OC)cccc2C4=O)O[C@@H](C)[C@H]1O`, the inhibition entry in [23] was “inactive”.
In the case of `COc1cccc2c1C(=O)c1c(O)c3c(c(O)c1C2=O)C[C@@](O)(C(=O)COC(=O)CCC(=O)O)C[C@@H]3O[C@H]1C[C@H](N)[C@H](O)[C@H](C)O1`, inhibition in the series on CCRF-CEM [1] was half-maximal at 75 nM (IC50). Besides, the inhibition entry in the series on CCRF-CEM [8], with HT-29 [12], in the series with SK-OV-3 [14], with MDA-MB-361 [16] and in the series with MDA-MB-468 [21] was “tde” each time. In addition, the “growth inhibition (GI)” value in the series on HT-29 [9], in the series with CCRF-CEM [13], with MDA-MB-468 [15], in the series on MDA-MB-361 [18] and with SK-OV-3 [20] was “Active” throughout. For the same compound, the inhibition at 1 µM in the series on MDA-MB-361 [10] was 66%; in the series on MDA-MB-468 [11], 49%; in the series with CCRF-CEM [17], 69%; with SK-OV-3 [19], 54%; with HT-29 [22] it was 60%.
For the compound `CCCCCCCCCCCCCCCCNC(=O)CCC(=O)OCC(=O)[C@]1(O)Cc2c(O)c3c(c(O)c2[C@@H](O[C@H]2C[C@H](N)[C@H](O)[C@H](C)O2)C1)C(=O)c1c(OC)cccc1C3=O`, in the series with CCRF-CEM [1], the IC50 was found to be 75 nM. Also, the inhibition result in the series on CCRF-CEM [8], in the series with HT-29 [12], in the series with SK-OV-3 [14], with MDA-MB-361 [16] and with MDA-MB-468 [21] was “tde” each time. The “growth inhibition (GI)” value in the series on HT-29 [9], with CCRF-CEM [13], in the series on MDA-MB-468 [15], in the series with MDA-MB-361 [18] and in the series with SK-OV-3 [20] was “Active” each time. The inhibition at 1 µM with MDA-MB-361 [10] stood at 66%; with MDA-MB-468 [11], 49%; in the series with CCRF-CEM [17] it was 69%; with SK-OV-3 [19], 54%; in the series with HT-29 [22] it was 60%.
In turn, `CCCCCCCCCCCCCCOC(=O)CCC(=O)OCC(=O)[C@]1(O)Cc2c(O)c3c(c(O)c2[C@@H](O[C@H]2C[C@H](N)[C@H](O)[C@H](C)O2)C1)C(=O)c1c(OC)cccc1C3=O` displayed an IC50 in the series on CCRF-CEM [1] of 75 nM. In addition, the inhibition entry with CCRF-CEM [8], in the series on HT-29 [12], in the series on SK-OV-3 [14], in the series with MDA-MB-361 [16] and in the series on MDA-MB-468 [21] was “tde” each time. The “growth inhibition (GI)” value in the series on HT-29 [9], with CCRF-CEM [13], with MDA-MB-468 [15], in the series on MDA-MB-361 [18] and with SK-OV-3 [20] was “Active” in each case. Also, the inhibition at 1 µM is 66% with MDA-MB-361 [10]; 49% in the series with MDA-MB-468 [11]; 69% in the series with CCRF-CEM [17]; 54% in the series with SK-OV-3 [19]; 60% in the series on HT-29 [22].
